In the library only some 2.4% were active in any assay of this set; here they are far more common.
Neddylation inh – cullin neddylation inhibition; TR-FRET cullin neddylation, biochemical; inhibition, % at 25 µM; 0.58% of 360,000 active; AID 651699; in the data active means inhibition above about 36%
Target sequence (P61081 whole entry, looked up): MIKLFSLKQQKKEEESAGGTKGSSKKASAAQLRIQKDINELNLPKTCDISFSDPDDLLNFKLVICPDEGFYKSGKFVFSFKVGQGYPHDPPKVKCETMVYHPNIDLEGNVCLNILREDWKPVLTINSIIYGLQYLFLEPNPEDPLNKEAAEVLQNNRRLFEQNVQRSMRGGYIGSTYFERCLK
Target sequence (Q13564 whole entry, looked up): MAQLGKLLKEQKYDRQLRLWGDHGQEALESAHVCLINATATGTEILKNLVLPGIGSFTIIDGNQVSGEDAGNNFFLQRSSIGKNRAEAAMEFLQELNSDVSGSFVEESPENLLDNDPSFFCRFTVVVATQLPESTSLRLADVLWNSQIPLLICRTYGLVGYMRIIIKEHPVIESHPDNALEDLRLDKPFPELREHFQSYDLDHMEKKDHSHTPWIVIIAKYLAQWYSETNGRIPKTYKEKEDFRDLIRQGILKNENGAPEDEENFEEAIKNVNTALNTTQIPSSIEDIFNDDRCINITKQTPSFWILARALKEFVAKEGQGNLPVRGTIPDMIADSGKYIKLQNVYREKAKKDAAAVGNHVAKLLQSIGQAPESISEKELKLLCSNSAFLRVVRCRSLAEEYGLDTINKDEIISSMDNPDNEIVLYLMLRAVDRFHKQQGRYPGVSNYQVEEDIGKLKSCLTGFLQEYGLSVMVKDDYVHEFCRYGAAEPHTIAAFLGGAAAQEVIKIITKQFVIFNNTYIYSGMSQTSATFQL
CSN inh – blocks human CSN-mediated cullin deneddylation; Purified CSN, SCF-Nedd8-OG deneddylation, fluorescence polarization; inhibition, % at 12.5 µM; 0.38% of 360,000 active;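 active means pattern-corrected inhibition above about 35%, with an unprinted fluorescence ratio check between 0.5 and 1.5, limit read from the data, passing the limit was not always enough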;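 further: 0% = enzyme with substrate and 100% = substrate without enzyme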
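Material: purified human Csn5 enzyme expressed in HEK293T cells / Medium: Tris buffer pH 7.5, NaCl, DTT, Tween-20, trehalose, ovalbumin / Compound dosing: 12.5 µM single point / Schedule: 90 min incubation of compound, enzyme and substrate at room temperature / Signal: fluorescence polarization of the substrate / Control set: no-enzyme wells high, enzyme-with-substrate wells low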
TbMetRS inhib – Trypanosoma brucei MetRS inhibition. purified T. brucei MetRS, ATP depletion, Kinase-Glo luminescence. AID 624268. inhibition, % at 11.9 µM. 0.4% of 360,000 active;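 active means inhibition above a per-plate cutoff of the control wells' mean inhibition plus 3 SD, cut at about 5.5% in these data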;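 further: 0% = DMSO wells median and 100% = median of wells with control inhibitor compound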
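Assay system: T. brucei methionyl-tRNA synthetase, purified | Medium: HEPES buffer with MgCl2, KCl, DTT, spermine, BSA, pyrophosphatase | Compound: 11.9 µM single point | Incubation: 15 min enzyme-compound preincubation, 2 h reaction, 10 min detection, 25 °C | Measured by: Kinase-Glo luciferase luminescence reporting remaining unconsumed ATP | Measure: % inhibition normalized to control-well medians | Replication: Singlicate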
Rpn11 inh – blocks the human proteasome subunit Rpn11; O00487; human 26S proteasome, Ub4-pepOG fluorescence polarization; 20S core pre-blocked with epoxomicin; inhibition, % at 20 µM; 0.59% of 360,000 active; AID 588493;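 active means inhibition at 20 µM, scaled to each plate's controls, above about 33%, limit read from the data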
HNF4A DNA FP – change in binding of human HNF4 alpha to DNA; HNF4a-FITC DNA binding, fluorescence polarization, 1 h; P41235; 0.3% of 360,000 active; activity change, % at 10 µM; AID 1224865; in the data active means activity change above about 30%, passing the limit was not always enough
PREPL inh – inhibitors of human prolyl oligopeptidase-like enzyme PREPL. Q4J6C6. 0.68% of 320,000 active. inhibition, % at 5.96 µM. AID 2751. recombinant PREPL, fluorescence polarization activity-based probe; in the data active means inhibition above about 43%;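 further: 0% = enzyme with DMSO and 100% = wells lacking enzyme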
Neddyl inh conf – cullin neddylation inhibition, confirmation | shares compounds with Neddylation inh | TR-FRET cullin neddylation biochemical assay | calls only at 25 µM | 13% of 1,800 active | AID 652217; in the data active means inhibition above about 40%;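 further: neddylation substrate is the cullin 1 ring ligase complex with SKP2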
Active calls of the source: *; i = inactive; . = no result shown; + = active, no number.

SMILES | Neddylation inh | CSN inh | TbMetRS inhib | Rpn11 inh | HNF4A DNA FP | PREPL inh | Neddyl inh conf
O=C(/C=C/c1ccccc1)OCCN1C(=O)c2ccccc2C1=O | -25 | -2 | 0 | 0 | -2 | -17 | .
O=C(Nc1cc(S(=O)(=O)N2CCCCC2)ccc1O)c1ccccc1NS(=O)(=O)c1ccc(F)c(F)c1 | 51* | -13 | 0 | -21 | -2 | 4 | i
CCOc1ccc(Nc2nc3ccccc3n3nnnc23)cc1 | 40* | 0 | 0 | -3 | 3 | 20 | .
O=C(c1ccccc1)N(CCO)Cc1cc2cc3c(cc2[nH]c1=O)OCCO3 | 42* | -3 | 0 | 5 | -2 | 6 | i
Nc1ncnc2c1ncn2[C@@H]1O[C@H](COP(=O)(O)O)[C@@H](O)[C@H]1O | 49* | -1 | -7 | 6 | -2 | -1 | +
CCc1cc2c3c(c(=O)oc2cc1OCC(=O)OC)CCCC3 | 43* | -1 | -1 | -4 | -1 | -3 | i
Cc1ccc(-c2nnc(Nc3ccc(CC(N)=O)cc3)c3ccccc23)cc1 | 45* | 4 | 0 | -2 | 0 | -2 | i
COc1cccc(N(C(=O)c2snc(C(N)=O)c2N)C(C(=O)NCC2CCCO2)c2ccc(F)cc2)c1 (stereo unspecified) | 44* | 1 | 0 | -3 | 5 | 8 | i
CC(C)C[C@H](NC(=O)OC(C)(C)C)C(=O)N[C@@H](CO)[C@H](O)[C@@H]1C[C@@H]1C(=O)N1CCCC1 | -21 | -2 | 0 | -4 | 0 | 17 | .
NC(=O)c1cc2ccc(O)cc2oc1=Nc1ccccc1 | 54* | -4 | 1 | 1 | 4 | . | i
O=C(N/N=C/c1ccnc2ccccc12)c1ccccc1O | -19 | -4 | 2 | -7 | 2 | . | .
O=C(O)CNS(=O)(=O)c1ccc2[nH]c(=O)c(=O)[nH]c2c1 | 40* | -4 | 1 | 6 | 4 | 5 | i
CCOC(=O)C1=NN(c2ccc(C)cc2)CC1C(=O)OC (stereo unspecified) | 39* | 3 | -1 | 0 | 2 | -6 | i
O=c1c2c(nc3c(-c4cccc(Br)c4)c[nH]n13)CCCC2 | 46* | -4 | -1 | -4 | 1 | 22 | i
O=c1[nH]c2ccccc2c2cn(-c3ccccc3)nc12 | 42* | -4 | 0 | -6 | 4 | -10 | i
COc1cc(/C=N/NC(=O)c2ccc(CN3C(=O)c4cccc5cccc3c45)cc2)cc(OC)c1O | 44* | 4 | 0 | 2 | 2 | 28 | .
Cn1ccc(C(=O)N/N=C/c2ccncc2)n1 | -3 | -1 | -1 | -3 | 0 | . | .
CCO[C@H]1c2c(ccc3ccc(=O)oc23)OC(C)(C)[C@H]1O | 35* | -1 | 0 | 1 | -1 | 2 | i
Cc1ccc(N2CCN(C(=O)c3nn(C)c4c3CS(=O)(=O)c3ccccc3-4)CC2)c(C)c1 | 6 | 1 | 0 | -2 | 0 | -1 | .
CC(=NO)c1ccc2c(c1)C(=NO)c1ccccc1-2 | 14 | 0 | 0 | -14 | -3 | . | .
N#Cc1cccnc1N1CCN(C(=O)c2ccco2)CC1 | 49* | -3 | 0 | 3 | 2 | -7 | i
Cc1occc1C(=O)N/N=C/C=C/c1ccccc1 | -28 | 9 | 0 | -7 | 2 | 11 | .
Nc1nc2ccccc2n1C(=O)c1ccc(F)cc1 | 27 | -3 | -1 | -4 | -1 | 12 | .
CCNC(=O)C1(C)CCCN(C(=O)c2cc(-c3cccs3)oc2C)C1 (stereo unspecified) | 7 | 3 | 0 | -2 | 7 | . | .
COc1ccccc1OCCC(=O)OCC(=O)NCc1ccc(F)cc1 | -13 | -7 | 0 | -2 | 0 | -1 | .
SMILES | Neddylation inh | CSN inh | TbMetRS inhib | Rpn11 inh | HNF4A DNA FP | PREPL inh | Neddyl inh conf
O=c1cc(-c2ccccc2)c2ccc(O)c(CN3CCCCC3)c2o1 | 50* | -3 | 0 | -4 | 1 | 5 | i
Cc1ccc(S(=O)(=O)N2C(c3ccccc3)CC(=O)C3CN(S(=O)(=O)c4ccc(Cl)cc4)C(c4ccccc4)CC32)cc1 (stereo unspecified) | 1 | 0 | -1 | . | -1 | . | .
COc1cc(OC)c(OC)cc1/C=C1/Cc2ccccc2C1=O | 3 | 10 | 0 | 4 | -48 | 10 | .
Cc1ccc(Oc2nc3c(C)cccn3c(=O)c2/C=C(\C#N)C(N)=O)cc1 | 46* | -7 | 0 | -6 | 1 | -3 | i
COc1cc(/C=C/C(=O)OCC(=O)Nc2ccc3c(c2)OCCO3)ccc1O | 19 | 0 | 0 | -5 | -1 | 0 | .
Cc1cc(SCC(=O)c2ccccc2)nc(=O)[nH]1 | -18 | 7 | 0 | 22 | 6 | -11 | .
CCc1nc2ccc(C(=O)NCc3cccs3)cn2c1N(CC)Cc1cccc(Br)c1 | 16 | -2 | 0 | 0 | 1 | . | .
O=C(NN=Cc1c(O)ccc2ccccc12)c1ccncc1 | -172 | 106 | 0 | . | 143 | . | .
O=C(NC1CCCCC1)C(c1ccncc1)n1c(=O)c(-c2ccccc2)nc2ccccc21 (stereo unspecified) | 45* | 2 | -1 | . | 1 | . | +
O=C(CN1C(=O)NC2(CCCCCC2)C1=O)Nc1ccccc1[N+](=O)[O-] | -14 | -3 | 0 | -1 | 0 | 14 | .
COCCn1c(C)cc(/C=C(\C#N)C(=O)OC(C)C(=O)Nc2ccc(NC(C)=O)cc2)c1C (stereo unspecified) | 52* | 8 | 0 | 3 | 10 | 2 | i
O=C(N/N=C/c1ccc([N+](=O)[O-])o1)c1ccncc1 | 43* | 4 | 0 | -1 | -4 | 8 | i
O=C1NC(=S)SC1=Cc1ccccc1Cl | 0 | 4 | 0 | 10 | 20 | . | .
O=C(Nc1ccc2nsnc2c1)N1CCCCC1 | 44* | 1 | 0 | -4 | -1 | -1 | i
CCCNC(=O)c1oc2ccc3c(c2c1C)C=CC(C)(C)O3 | 40* | 0 | 0 | 2 | -5 | -8 | i
COc1cc(-c2cc(C(=O)N3CCN(c4ccccn4)CC3)c3ccccc3n2)cc(OC)c1OC | 42* | -5 | -1 | 2 | 3 | -5 | i
Cc1cccc(-c2cnc(C(O)Cc3ccccc3)[nH]2)c1 (stereo unspecified) | -7 | -3 | 0 | 4 | 1 | . | .

Source: PubChem BioAssay
